Experimental data as given in ChEMBL document CHEMBL4390679 (J Med Chem, 2019).
The source made the active and inactive calls. The rule behind the calls is not given here. Starred links: 1 amine or outer side, 2 acyl side, 3 side chain; linkers in the order of their positions; H or OH if unused. Positions of bridges follow the written chain, without caps; N, C: chain ends. Non-standard residues stand in square brackets, D forms with d. Residues, ends and D or L forms follow the SMILES beside them. Abu(4-yl) = O=C([C@H](CC[*:3])N[*:1])[*:2]; N(4-F-Bzl)Gly = O=C(O)CNCc1ccc(F)cc1; X1 = O=C(CN(CCCO)[*:1])[*:2]

Assays:
Vasopressin V1b receptor = biological target: T1, Vasopressin V1b receptor (Homo sapiens, UniProt P47901); assay: Agonist activity at recombinant human V1b receptor expressed in HEK293 cells assessed as increase in intracellular calcium level measured at 3 secs interval for 5 mins by fura-2/AM dye based micro spectrofluorometric method; assay type: cell-based
T1 sequence (P47901 whole entry): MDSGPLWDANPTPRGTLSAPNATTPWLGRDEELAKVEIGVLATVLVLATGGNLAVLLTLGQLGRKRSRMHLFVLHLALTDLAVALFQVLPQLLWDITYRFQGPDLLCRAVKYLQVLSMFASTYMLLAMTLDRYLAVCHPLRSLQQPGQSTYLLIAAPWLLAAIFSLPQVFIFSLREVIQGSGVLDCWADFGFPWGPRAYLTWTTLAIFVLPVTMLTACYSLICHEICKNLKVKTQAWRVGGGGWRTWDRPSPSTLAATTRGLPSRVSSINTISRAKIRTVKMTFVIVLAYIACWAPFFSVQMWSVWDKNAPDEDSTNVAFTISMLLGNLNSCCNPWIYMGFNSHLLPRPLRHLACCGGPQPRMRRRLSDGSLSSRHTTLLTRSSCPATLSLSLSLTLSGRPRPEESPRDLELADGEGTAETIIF

Vasopressin V1a receptor = Vasopressin V1a receptor (Homo sapiens, UniProt P37288); assay: Agonist activity at recombinant human V1a receptor expressed in HEK293 cells assessed as increase in intracellular calcium level measured at 3 secs interval for 5 mins by fura-2/AM dye based micro spectrofluorometric method; assay type: cell-based
Vasopressin V1a receptor, sequence (P37288 whole entry): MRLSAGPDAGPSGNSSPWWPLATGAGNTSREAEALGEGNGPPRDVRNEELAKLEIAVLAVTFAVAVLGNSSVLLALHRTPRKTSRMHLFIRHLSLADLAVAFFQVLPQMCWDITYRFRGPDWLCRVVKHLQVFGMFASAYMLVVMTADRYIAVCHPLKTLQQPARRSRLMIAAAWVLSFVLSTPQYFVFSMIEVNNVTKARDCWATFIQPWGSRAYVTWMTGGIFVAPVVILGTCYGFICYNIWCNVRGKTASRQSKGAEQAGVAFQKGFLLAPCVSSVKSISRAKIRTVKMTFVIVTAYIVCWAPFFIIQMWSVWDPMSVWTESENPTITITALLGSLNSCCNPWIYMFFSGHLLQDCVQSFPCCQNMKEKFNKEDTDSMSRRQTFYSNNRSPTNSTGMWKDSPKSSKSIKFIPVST

Homo sapiens [1] = species: Homo sapiens; assay: Selectivity ratio of EC50 for recombinant human V1b receptor expressed in HEK293 cells to EC50 for recombinant human OTR expressed in HEK293 cells; assay type: cell-based
In short: (§1)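 Agonist response measured in HEK-293 cells stably expressing human OTR, V1aR or V1bR, loaded with 1 µM fura-2/AM for 30 min at 37 °C, washed in HEPES-buffered saline pH 7.4. F340/F380 ratio read every 3 s for 5 min at 37 °C, normalized to baseline and to maximal OT (OTR) or AVP (V1aR, V1bR) response; EC50 taken from these curves. n = 3, 20 cells per dish.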

Oxytocin receptor [2] = biological target: T2, Oxytocin receptor (Homo sapiens, UniProt P30559); assay: Agonist activity at recombinant human OTR expressed in HEK293 cells assessed as increase in intracellular calcium level measured at 3 secs interval for 5 mins by fura-2/AM dye based micro spectrofluorometric method; assay type: functional, cell-based
T2 sequence (P30559 whole entry): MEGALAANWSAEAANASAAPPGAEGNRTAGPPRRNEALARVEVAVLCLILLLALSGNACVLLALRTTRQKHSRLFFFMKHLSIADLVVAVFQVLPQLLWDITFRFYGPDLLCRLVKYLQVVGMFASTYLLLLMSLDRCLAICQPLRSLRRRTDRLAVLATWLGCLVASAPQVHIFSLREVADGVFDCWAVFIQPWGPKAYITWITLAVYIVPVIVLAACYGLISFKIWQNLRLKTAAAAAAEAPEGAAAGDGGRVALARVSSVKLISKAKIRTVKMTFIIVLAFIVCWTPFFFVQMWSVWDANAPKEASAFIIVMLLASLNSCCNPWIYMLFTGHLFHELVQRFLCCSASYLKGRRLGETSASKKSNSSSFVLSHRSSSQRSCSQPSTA

Oxytocin receptor [3] = biological target: T2, Oxytocin receptor; assay: Displacement of [3H]OT from recombinant human OTR expressed in HEK293 cell membranes measured after 1 hr
Homo sapiens [4] = species: Homo sapiens; assay: Selectivity ratio of EC50 for recombinant human V1a receptor expressed in HEK293 cells to EC50 for recombinant human OTR expressed in HEK293 cells; assay type: cell-based; in short: as §1
Mus musculus [5] = assay: Cognition enhancing effect in CD38 knock out Slc:ICR mouse sire model of autism spectrum disorder assessed as latency time to retrieve pups by sires at 100 ng/ml, ip administered as single dose measured after 30 mins by parental retrieval test (reference value: 600 sec); assay type: functional
[6] = Drug level in Slc:ICR mouse cerebrospinal fluid at 100 ng/g, iv measured after 12 hrs by LC-MS/MS analysis; assay type: ADME, organism-based; conditions: Slc:ICR, cerebrospinal fluid, 100 ng/g, read-out: Drug uptake
In short: (§2)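 Male ICR mice (30 g) were given 100 ng/g i.v. via the tail vein. Blood was taken by cardiac puncture immediately and at 5, 15 and 30 min; CSF was taken at 30 min or 12 h. Plasma was deproteinized with acetonitrile/methanol 1:1 containing [13C6,15N]OT internal standard and analysed by LC-MS/MS (C8 column, SRM).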

Mus musculus [7] = assay: Cognition enhancing effect in CD38 knock out Slc:ICR mouse sire model of autism spectrum disorder assessed as latency time to retrieve pups by sires at 100 ng/ml, ip administered as single dose measured after 24 hrs by parental retrieval test (reference value: 233 +/- 68 sec); assay type: functional
[8] = Half life in Slc:ICR mouse plasma during fast phase at 100 ng/g, iv measured for 15 mins by LC-MS/MS analysis; assay type: ADME, organism-based; in short: as §2
[9] = Plasma concentration in Slc:ICR mouse at 100 ng/g, iv measured immediately by LC-MS/MS analysis; assay type: ADME, organism-based; conditions: in vivo; in short: as §2
Mus musculus [10] = assay: Antidepressant-like activity in CD38KOCC Slc:ICR mouse model of autism spectrum disorder assessed as decrease in immobility time at 100 ng/ml, ip administered as single dose for 24 hrs prior to testing measured for last 4 mins of 6 mins test by tail suspension test
[11] = Stability in mouse plasma assessed as parent compound remaining at 50 ng/ml measured after 2 hrs by LC-MS/MS analysis; assay type: ADME, cell-free; conditions: read-out: Stability
In short: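 Pooled mouse plasma spiked to a final 50 ng/mL was incubated at 37 °C for 1–120 min, quenched with acetonitrile/methanol 1:1 plus internal standard, and analysed by LC-MS/MS. Percent of the initial concentration was calculated; 85–115% was taken as acceptable.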

[12] = Drug level in Slc:ICR mouse cerebrospinal fluid at 100 ng/g, iv measured after 30 mins by LC-MS/MS analysis; assay type: ADME, organism-based; conditions: Slc:ICR, cerebrospinal fluid, 100 ng/g, read-out: Drug uptake; in short: as §2
[13] = biological target: T3, Oxytocin receptor (Homo sapiens) (UniProt P30559); assay: Displacement of [3H]OT from recombinant human OTR expressed in HEK293 cell membranes assessed as dissociation half life for [3H]OT binding
T3 sequence (whole entry): T2 sequence (P30559 whole entry)
In short: (§3)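 Membranes from HEK-293 cells stably expressing human OTR (5 µg/well) in 50 mM Tris, 10 mM MgCl2, 0.1% BSA, pH 7.4. [3H]OT added at 200 pM, 500 pM and 1 nM; bound and free separated by rapid filtration at multiple time points to build association curves. Kon and Koff fitted; t1/2 from Koff = ln2/t1/2. Two experiments, each in duplicate.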

[14] = biological target: T3, Oxytocin receptor (Homo sapiens); assay: Displacement of [3H]OT from recombinant human OTR expressed in HEK293 cell membranes assessed as association rate constant for [3H]OT binding; in short: as §3
Mus musculus [15] = assay: Cognition enhancing effect in CD38 knock out Slc:ICR mouse sire model of autism spectrum disorder assessed as latency time to retrieve pups by sires at 100 ng/ml, ip administered as single dose measured after 5 hrs by parental retrieval test (reference value: 233 +/- 68 sec); assay type: functional
[16] = Half life in Slc:ICR mouse plasma during slow phase at 100 ng/g, iv measured for 15 to 60 mins by LC-MS/MS analysis; assay type: ADME, organism-based; in short: as §2
Mus musculus [17] = assay: Cognition enhancing effect in CD38 knock out Slc:ICR mouse sire model of autism spectrum disorder assessed as latency time to retrieve pups by sires at 100 ng/ml, ip administered as single dose measured after 12 hrs by parental retrieval test (reference value: 233 +/- 68 sec); assay type: functional
[18] = biological target: T3, Oxytocin receptor (Homo sapiens); assay: Displacement of [3H]OT from recombinant human OTR expressed in HEK293 cell membranes assessed as dissociation rate constant for [3H]OT binding; in short: as §3
Mus musculus [19] = assay: Cognition enhancing effect in CD38KOCC Slc:ICR mouse model of autism spectrum disorder assessed as increase in sucrose consumption over water at 100 ng/ml, ip administered as single dose measured after 24 hrs; assay type: functional, organism-based
Mus musculus [20] = assay: Antidepressant-like activity in CD38KOCC Slc:ICR mouse model of autism spectrum disorder assessed as immobility time at 100 ng/ml, ip administered as single dose for 30 mins prior to testing measured for last 4 mins of 6 mins test by tail suspension test (reference value: 74.2 +/- 2.9 sec); assay type: functional
Mus musculus [21] = assay: Cognition enhancing effect in CD38KOCC Slc:ICR mouse model of autism spectrum disorder assessed as sucrose consumption over water at 100 ng/ml, ip administered as single dose measured after 60 mins relative to control (reference value: 0.46 +/- 0.04); assay type: functional
Mus musculus [22] = assay: Cognition enhancing effect in CD38 knock out Slc:ICR mouse sire model of autism spectrum disorder assessed as latency time to retrieve pups by sires at 0.3 mL, ip administered as single dose measured after 30 mins by parental retrieval test (reference value: 600 sec); assay type: functional
Mus musculus [23] = assay: Cognition enhancing effect in CD38 knock out Slc:ICR mouse sire model of autism spectrum disorder assessed as decrease in latency time to retrieve pups by sires at 0.3 mL, ip administered as single dose measured after 6 hrs by parental retrieval test; assay type: functional, organism-based

Compound	EC50 (Vasopressin V1b receptor) [nM]	EC50 (Vasopressin V1a receptor) [nM]	Ratio EC50 (Homo sapiens [1])	EC50 (Oxytocin receptor [2]) [nM]	Ki (Oxytocin receptor [3]) [nM]	Ratio EC50 (Homo sapiens [4])	half-life [8] [min]	Cp [9] [ng/mL]	Activity (Mus musculus [10])	remaining at 2 h, 50 ng/ml [11] [%]	half-life [16] [min]	Activity (Mus musculus [19])	Time (Mus musculus [20]) [s]	other results
CC[C@H](C)[C@@H]1NC(=O)[C@H](Cc2ccc(O)cc2)NC(=O)[C@@H](N)CCSC[C@@H](C(=O)N(CCCO)CC(=O)N[C@@H](CC(C)C)C(=O)NCC(N)=O)NC(=O)[C@H](CC(N)=O)NC(=O)[C@H](CCC(N)=O)NC1=O (H-[Abu(4-yl)]YIQNC[X1]LG-NH2; thioether 1-6)	> 10	> 10	> 66.6	0.15	3	> 66.6								
CC[C@H](C)[C@@H]1NC(=O)[C@H](Cc2ccc(O)cc2)NC(=O)[C@@H](N)CCSC[C@@H](C(=O)N(CC(=O)N[C@@H](CC(C)C)C(=O)NCC(N)=O)Cc2ccc(F)cc2)NC(=O)[C@H](CC(N)=O)NC(=O)[C@H](CCC(N)=O)NC1=O (H-[Abu(4-yl)]YIQNC[N(4-F-Bzl)Gly]LG-NH2; thioether 1-6)	0.8	4	9	0.089	0.9	45								
CC[C@H](C)[C@@H]1NC(=O)[C@H](Cc2ccc(O)cc2)NC(=O)[C@@H](N)CSSC[C@@H](C(=O)N(CC(=O)N[C@@H](CC(C)C)C(=O)NCC(N)=O)Cc2ccc(F)cc2)NC(=O)[C@H](CC(N)=O)NC(=O)[C@H](CCC(N)=O)NC1=O (H-CYIQNC[N(4-F-Bzl)Gly]LG-NH2; disulfide 1-6)	0.5	2.2	17.5	0.028	0.51	75.3	2.84	118	inactive	85 to 115	2.86	inactive	149.5	Time (Mus musculus [5]): 297 s; concentration at 12 h [6]: 0.38 ng/mL; Time (Mus musculus [7]): 413 s; concentration at 0.5 h [12]: 0.1 ng/mL; T1/2 [13]: 6.38 min; K [14]: 1.05 ×10⁸ /M/min; Time (Mus musculus [15]): 381 s; Time (Mus musculus [17]): 155 s; K [18]: 0.1 min⁻¹; Ratio (Mus musculus [21]): 0.79
CC[C@H](C)[C@@H]1NC(=O)[C@H](Cc2ccc(O)cc2)NC(=O)[C@@H](N)CSSC[C@@H](C(=O)N2CCC[C@H]2C(=O)N[C@@H](CC(C)C)C(=O)NCC(N)=O)NC(=O)[C@H](CC(N)=O)NC(=O)[C@H](CCC(N)=O)NC1=O [OXYTOCIN]							2.91	334	inactive	85 to 115	8.84	inactive	171	Time (Mus musculus [22]): 240 s; Activity (Mus musculus [23]): inactive
